Test results from ChEMBL document CHEMBL4325893, “Synthesis and antibacterial profiles of targeted triclosan derivatives” (2019).
Converted amounts (≈) assume the structure as drawn.

Tests used:
[1] = test system: Staphylococcus haemolyticus; assay: Antibacterial activity against Staphylococcus haemolyticus OCC 2223 after 18 hrs; assay type: functional; settings: OCC 2223, 18 h
In short: (§1)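 Broth microdilution in Nutrient Broth No. 2. Ethanol stocks were diluted in broth to 0.01–128 µg/ml for triclosan and 0.25–256 µg/ml for glycosides. Overnight 37°C NB2 cultures were diluted 1 in 10^4 in saline and added to the wells. Plates were incubated at 37°C with OD read every 15 min after agitation. MIC was the lowest concentration giving no OD increase at 18 h.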

[2] = Antibacterial activity against Salmonella enterica subspecies enterica serotype Dublin OCC 627 after 18 hrs; assay type: functional, Salmonella enterica subsp. enterica serovar Dublin; settings: OCC 627, 18 h
In short: (§2)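 Broth microdilution in Nutrient Broth No. 2; stocks in ethanol diluted to 0.01–128 µg/ml (triclosan) or 0.25–256 µg/ml (glycosides). Overnight 37 °C NB2 cultures diluted 1 in 10^4 in saline and added to the dilutions. Incubation at 37 °C with agitation, OD read every 15 min; MIC is the lowest concentration preventing any OD rise after 18 h.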

Staphylococcus aureus [3] = assay: Antibacterial activity against Staphylococcus aureus NCTC 13758 after 18 hrs; assay type: functional; settings: NCTC 13758, 18 h; in short: as §2
[4] = test system: Salmonella enterica subsp. enterica serovar Abony; assay: Antibacterial activity against Salmonella enterica subspecies enterica serotype Abony NCTC 6017 after 18 hrs; assay type: functional; settings: NCTC 6017, 18 h; in short: as §2
Klebsiella aerogenes = assay: Antibacterial activity against Klebsiella aerogenes NCTC 8167 after 18 hrs; assay type: functional; settings: NCTC 8167, 18 h; in short: as §2
Staphylococcus aureus [5] = assay: Antibacterial activity against Staphylococcus aureus ATCC 9144 after 18 hrs; assay type: functional; settings: ATCC 9144, 18 h; in short: as §2
[6] = test system: Staphylococcus epidermidis; assay: Antibacterial activity against Staphylococcus epidermidis ATCC 14990 after 18 hrs; assay type: functional; settings: ATCC 14990, 18 h; in short: as §2
[7] = test system: Staphylococcus epidermidis; assay: Antibacterial activity against Staphylococcus epidermidis 155 after 18 hrs; assay type: functional; settings: Staphylococcus epidermidis, 155, 18 h; in short: as §2
[8] = Antibacterial activity against Salmonella enterica subspecies enterica serotype Poona NCTC 4840 after 18 hrs; assay type: functional, Salmonella enterica subsp. enterica serovar Poona; settings: NCTC 4840, 18 h; in short: as §2
Escherichia coli [9] = assay: Antibacterial activity against Escherichia coli ATCC 35218 after 18 hrs; assay type: functional; settings: ATCC 35218, 18 h; in short: as §2
Proteus mirabilis = assay: Antibacterial activity against Proteus mirabilis ATCC 12453 after 18 hrs; assay type: functional; settings: ATCC 12453, 18 h; in short: as §2
Salmonella enteritidis = assay: Antibacterial activity against Salmonella enterica subspecies enterica serotype Enteritidis 13076 after 18 hrs; assay type: functional, Salmonella enterica subsp. enterica serovar Enteritidis; settings: Salmonella enterica, 13076, 18 h; in short: as §2
Bacillus cereus = assay: Antibacterial activity against Bacillus cereus ATCC 14579 after 18 hrs; assay type: functional; settings: ATCC 14579, 18 h; in short: as §2
[10] = Antibacterial activity against Enterobacter cloacae ATCC 13047 after 18 hrs; assay type: functional, Enterobacter cloacae subsp. cloacae; settings: ATCC 13047, 18 h; in short: as §2
Citrobacter freundii = assay: Antibacterial activity against Citrobacter freundii 8090 after 18 hrs; assay type: functional; settings: Citrobacter freundii, 8090, 18 h; in short: as §2
[11] = test system: Staphylococcus epidermidis; assay: Antibacterial activity against Staphylococcus epidermidis ATCC 12228 after 18 hrs; assay type: functional; settings: ATCC 12228, 18 h; in short: as §2
Enterococcus faecalis [12] = assay: Antibacterial activity against Enterococcus faecalis ATCC 29212 after 18 hrs; assay type: functional; settings: ATCC 29212, 18 h; in short: as §2
Escherichia coli [13] = assay: Antibacterial activity against Escherichia coli 700728 after 18 hrs; assay type: functional; settings: Escherichia coli, 700728, 18 h; in short: as §2
Enterococcus faecalis [14] = assay: Antibacterial activity against Enterococcus faecalis ATCC 33186 after 18 hrs; assay type: functional; settings: ATCC 33186, 18 h; in short: as §2
[15] = Antibacterial activity against Salmonella enterica subspecies enterica serotype Nottingham NCTC 7832 after 18 hrs; assay type: functional, Salmonella enterica subsp. enterica serovar Nottingham; settings: NCTC 7832, 18 h; in short: as §2
Proteus vulgaris = assay: Antibacterial activity against Proteus vulgaris OCC 195 after 18 hrs; assay type: functional; settings: OCC 195, 18 h; in short: as §2
Klebsiella pneumoniae = assay: Antibacterial activity against Klebsiella pneumoniae ATCC 10031 after 18 hrs; assay type: functional; settings: ATCC 10031, 18 h; in short: as §2
Escherichia coli [16] = assay: Antibacterial activity against Escherichia coli ATCC 10536 after 18 hrs; assay type: functional; settings: ATCC 10536, 18 h; in short: as §2
Bacillus subtilis = assay: Antibacterial activity against Bacillus subtilis NCTC 10073 after 18 hrs; assay type: functional; settings: NCTC 10073, 18 h; in short: as §2
Streptococcus agalactiae = assay: Antibacterial activity against Streptococcus agalactiae OCC 182 after 18 hrs; assay type: functional; settings: OCC 182, 18 h; in short: as §1
Enterococcus faecium = assay: Antibacterial activity against Enterococcus faecium ATCC 19434 after 18 hrs; assay type: functional; settings: ATCC 19434, 18 h; in short: as §2
Streptococcus pneumoniae = assay: Antibacterial activity against Streptococcus pneumoniae ATCC 49619 after 18 hrs; assay type: functional; settings: ATCC 49619, 18 h; in short: as §1
Staphylococcus aureus [17] = assay: Antibacterial activity against Staphylococcus aureus ATCC 29213 after 18 hrs; assay type: functional; settings: ATCC 29213, 18 h; in short: as §2

MIC [2]: 32 to 64 µg/mL (≈ 70.8 to 142 µM)
MIC (Staphylococcus aureus [3]): 8 to 16 µg/mL (≈ 17.7 to 35.4 µM)
MIC [4]: 32 to 64 µg/mL (≈ 70.8 to 142 µM)
MIC (Klebsiella aerogenes): 32 µg/mL (≈ 70.8 µM)
MIC (Staphylococcus aureus [5]): 8 to 16 µg/mL (≈ 17.7 to 35.4 µM)
MIC [6]: 8 to 32 µg/mL (≈ 17.7 to 70.8 µM)
MIC [7]: 8 to 32 µg/mL (≈ 17.7 to 70.8 µM)
MIC [8]: 32 to 64 µg/mL (≈ 70.8 to 142 µM)
MIC (Escherichia coli [9]): 16 to 64 µg/mL (≈ 35.4 to 142 µM)
MIC (Proteus mirabilis): 32 µg/mL (≈ 70.8 µM)
MIC (Salmonella enteritidis): 32 to 64 µg/mL (≈ 70.8 to 142 µM)
MIC (Bacillus cereus): > 256 µg/mL
MIC [10]: 32 µg/mL (≈ 70.8 µM)
MIC (Citrobacter freundii): 64 µg/mL (≈ 142 µM)
MIC [11]: 8 to 32 µg/mL (≈ 17.7 to 70.8 µM)
MIC (Enterococcus faecalis [12]): > 256 µg/mL
MIC (Escherichia coli [13]): 16 to 64 µg/mL (≈ 35.4 to 142 µM)
MIC (Enterococcus faecalis [14]): > 256 µg/mL
MIC [15]: 32 to 64 µg/mL (≈ 70.8 to 142 µM)
MIC (Proteus vulgaris): 64 µg/mL (≈ 142 µM)
MIC (Klebsiella pneumoniae): 1 µg/mL (≈ 2.21 µM)
MIC (Escherichia coli [16]): 16 to 64 µg/mL (≈ 35.4 to 142 µM)
MIC (Bacillus subtilis): 256 µg/mL (≈ 567 µM)
MIC (Streptococcus agalactiae): > 256 µg/mL
MIC (Enterococcus faecium): > 256 µg/mL
MIC (Streptococcus pneumoniae): 128 µg/mL (≈ 283 µM)
MIC (Staphylococcus aureus [17]): 8 to 16 µg/mL (≈ 17.7 to 35.4 µM)
SMILES: OC[C@H]1O[C@H](Oc2cc(Cl)ccc2Oc2ccc(Cl)cc2Cl)[C@H](O)[C@@H](O)[C@H]1O
MIC [1]: 16 µg/mL (≈ 35.4 µM)
